{"source": "paper PMC11370551", "about": "(bioRxiv, 2024)", "type_in_all_cases": "in vivo, mouse", "key": {"female WT Swiss mice [1]": {"test_system": "female WT Swiss mice", "test": "Safety profile and MTD in female WT Swiss mice", "conditions": "SC", "in_short": "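A GLP-1 receptor agonist was injected subcutaneously into WT mice at 0.5 (~5 nmol), 3 (~30 nmol) or 10 mg/kg (~100 nmol) to check tolerability before the painting studies.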"}, "female WT Swiss mice [2]": {"test_system": "female WT Swiss mice", "test": "Ip-GTT in WT Swiss mice", "conditions": "6 days ([…]) after single SC 10 mg/kg; glucose 2 g/kg IP; naïve 21,354 ± 431", "in_short": "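Female WT Swiss mice got a single subcutaneous injection of test compound at 10 mg/kg (~25 nmol). […] AUCs were compared by non-parametric t-tests.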"}, "Lepob/ob obese mice [3]": {"test_system": "Lepob/ob obese mice", "test": "Efficacy in obese Lepob/ob mice after SC injection", "in_short": "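Obese Lepob/ob mice (n = 6 per compound; 3 males, 3 females) got a single subcutaneous 10 mg/kg injection. Untreated non-obese C57BL/6J mice (3 males, 3 females) gave healthy baselines. Body weight was tracked as % change from Day 0. Blood glucose was read after 6 h fasting. IP glucose tolerance: 2 g/kg after 5–6 h fast. ITT: insulin 2.5 IU/kg at 240 h, AUC0–90 min, k-ITT. Analysis: two-way ANOVA and multiparametric t-tests.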"}, "Lepob/ob obese mice [4]": {"test_system": "Lepob/ob obese mice", "test": "Efficacy in obese Lepob/ob mice after IP injection", "conditions": "single IP 10 mg/kg", "in_short": "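Obese Lepob/ob mice got a single intraperitoneal 10 mg/kg injection of test compound; the other arm of the route comparison was subcutaneous. Body weight was tracked as % change from Day 0. Fasting blood glucose was measured. Insulin response was assessed 10 days post-injection.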"}}, "data": [{"substance": "Semaglutide", "values": [{"measurement": "dose from which hypoglycemia was observed", "setting": "female WT Swiss mice [1]; WT mice, doses 0.5, 3, 10 mg/kg", "result": "≥ 0.5", "unit": "mg/kg"}, {"measurement": "MTD (maximum tolerated dose among the assessed range)", "setting": "female WT Swiss mice [1]; female WT Swiss mice", "result": 10, "unit": "mg/kg"}, {"measurement": "Ip-GTT AUC0–120min", "setting": "female WT Swiss mice [2]", "result": "21,282 ± 795"}, {"measurement": "body weight loss", "setting": "Lepob/ob obese mice [3]; for 3 days after single SC 10 mg/kg (~170 nmol), n = 6", "result": "about 8.3 ± 0.5%"}, {"measurement": "duration of significant body weight loss", "setting": "Lepob/ob obese mice [3]; single SC 10 mg/kg", "result": 3, "unit": "days"}, {"measurement": "duration of blood glucose down-regulation", "setting": "Lepob/ob obese mice [3]; single SC 10 mg/kg, both sexes combined", "result": "up to 10 days"}, {"measurement": "duration of sustained body weight loss", "setting": "Lepob/ob obese mice [4]", "result": "up to 7 days"}, {"measurement": "fasting blood glucose lowering after 10 days", "setting": "Lepob/ob obese mice [4]; 240 h p.i.", "result": "no more efficacy"}]}]}
